Laboratory results published in ChEMBL document CHEMBL4118126, “An orally available, brain-penetrant CAMKK2 inhibitor reduces food intake in rodent model” (Bioorg Med Chem Lett, 2018).
Values after ≈ are worked out from the molar mass of the structure shown.

Legend:
[1] = biological target: Insulin receptor (Homo sapiens, UniProt P06213); assay: Inhibition of INSR (unknown origin)
[2] = Solubility of the compound in pH 7.4 phosphate buffer saline after 1 hr by chemiluminescence nitrogen detection method; assay type: physicochemical; details: phosphate buffered saline
In short: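 Kinetic solubility: 10 mM DMSO stock diluted 1:20 into 10 mM phosphate-buffered saline pH 7.4, equilibrated 1 h at RT, filtered, and filtrate quantified by calibrated flow-injection chemiluminescent nitrogen detection.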

[3] = biological target: Calcium/calmodulin-dependent protein kinase kinase 2 (Mus musculus, UniProt Q8C078); assay: Inhibition of CAMKK2 in mouse N39 cells assessed as decrease in AMPKalpha phosphorylation at T172 preincubated for 80 mins followed by […] addition by ELISA; assay type: cell-based
In short: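 Mouse N39 cells seeded ~1000 cells/well, cultured overnight at 37°C, 5% CO2, then exposed to compound in DMSO for 80 min before ionomycin stimulation ([…] as added). Cells were lysed in extraction buffer for 30 min on ice, then diluted into ice-cold lysis buffer containing protease and phosphatase inhibitors for MSD read-out.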

[4] = Ratio of drug level in brain to plasma in CD rat at 10 mg/kg, po; assay type: ADME, organism-based; details: read-out: BPR
[5] = Cmax in CD rat at 10 mg/kg, po; assay type: ADME, organism-based; parameters: dose 10 mg/kg, route oral; details: in vivo
[6] = biological target: T1, Inhibitor of nuclear factor kappa-B kinase subunit alpha (Homo sapiens, UniProt O15111); assay: Inhibition of IKK1 (unknown origin)
T1 sequence (O15111 whole entry): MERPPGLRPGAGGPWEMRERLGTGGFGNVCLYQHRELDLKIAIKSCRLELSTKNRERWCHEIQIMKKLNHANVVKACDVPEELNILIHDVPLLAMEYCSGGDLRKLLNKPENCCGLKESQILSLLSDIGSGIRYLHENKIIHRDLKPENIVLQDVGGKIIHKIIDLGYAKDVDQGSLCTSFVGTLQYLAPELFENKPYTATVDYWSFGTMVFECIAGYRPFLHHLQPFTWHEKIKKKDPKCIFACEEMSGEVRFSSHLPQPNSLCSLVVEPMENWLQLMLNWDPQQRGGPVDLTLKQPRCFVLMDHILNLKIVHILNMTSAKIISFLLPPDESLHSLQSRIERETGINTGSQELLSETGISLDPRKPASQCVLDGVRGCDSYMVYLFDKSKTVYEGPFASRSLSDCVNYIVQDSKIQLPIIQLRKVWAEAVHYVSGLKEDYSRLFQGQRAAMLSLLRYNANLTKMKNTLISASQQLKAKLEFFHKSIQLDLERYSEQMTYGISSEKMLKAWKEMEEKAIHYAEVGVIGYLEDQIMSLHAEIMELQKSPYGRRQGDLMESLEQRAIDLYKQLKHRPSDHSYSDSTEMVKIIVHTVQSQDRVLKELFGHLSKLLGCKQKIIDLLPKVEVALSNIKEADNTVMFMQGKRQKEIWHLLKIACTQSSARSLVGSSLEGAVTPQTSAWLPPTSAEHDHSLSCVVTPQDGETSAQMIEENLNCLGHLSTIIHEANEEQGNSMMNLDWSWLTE

[7] = biological target: Mitogen-activated protein kinase 8 (Homo sapiens, UniProt P45983); assay: Inhibition of JNK1 (unknown origin)
[8] = biological target: Calcium/calmodulin-dependent protein kinase kinase 2 (Homo sapiens, UniProt Q96RR4); assay: Inhibition of full-length human GST-tagged CAMKK2 using 5FAM-AKPKGNKDYHLQTCCGSLAYRRR-amide as substrate preincubated for 30 mins followed by substrate addition measured after 120 mins by fluorescence polarization assay
[9] = Ratio of drug level in brain to plasma in CD rat at 30 mg/kg, po; assay type: ADME, organism-based; details: read-out: BPR
[10] = Cmax in CD rat at 30 mg/kg, po; assay type: ADME, organism-based; parameters: dose 30 mg/kg, route oral; details: in vivo
[11] = biological target: T2, Aurora kinase A (Homo sapiens, UniProt O14965); assay: Inhibition of aurora A (unknown origin)
T2 sequence (O14965 whole entry): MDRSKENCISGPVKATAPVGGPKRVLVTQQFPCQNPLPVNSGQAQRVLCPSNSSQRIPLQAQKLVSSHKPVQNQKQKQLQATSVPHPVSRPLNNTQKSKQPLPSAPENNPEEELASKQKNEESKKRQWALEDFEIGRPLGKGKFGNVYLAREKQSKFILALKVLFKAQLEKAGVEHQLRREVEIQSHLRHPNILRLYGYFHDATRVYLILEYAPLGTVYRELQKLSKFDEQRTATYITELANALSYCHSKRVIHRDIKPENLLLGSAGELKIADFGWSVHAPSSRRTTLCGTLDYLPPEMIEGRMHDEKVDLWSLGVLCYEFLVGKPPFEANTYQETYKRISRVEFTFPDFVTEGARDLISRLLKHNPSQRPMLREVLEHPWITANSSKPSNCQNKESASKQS

[12] = biological target: T3, Discoidin domain-containing receptor 2 (Homo sapiens, UniProt Q16832); assay: Inhibition of DDR2 (unknown origin)
T3 sequence (Q16832 whole entry): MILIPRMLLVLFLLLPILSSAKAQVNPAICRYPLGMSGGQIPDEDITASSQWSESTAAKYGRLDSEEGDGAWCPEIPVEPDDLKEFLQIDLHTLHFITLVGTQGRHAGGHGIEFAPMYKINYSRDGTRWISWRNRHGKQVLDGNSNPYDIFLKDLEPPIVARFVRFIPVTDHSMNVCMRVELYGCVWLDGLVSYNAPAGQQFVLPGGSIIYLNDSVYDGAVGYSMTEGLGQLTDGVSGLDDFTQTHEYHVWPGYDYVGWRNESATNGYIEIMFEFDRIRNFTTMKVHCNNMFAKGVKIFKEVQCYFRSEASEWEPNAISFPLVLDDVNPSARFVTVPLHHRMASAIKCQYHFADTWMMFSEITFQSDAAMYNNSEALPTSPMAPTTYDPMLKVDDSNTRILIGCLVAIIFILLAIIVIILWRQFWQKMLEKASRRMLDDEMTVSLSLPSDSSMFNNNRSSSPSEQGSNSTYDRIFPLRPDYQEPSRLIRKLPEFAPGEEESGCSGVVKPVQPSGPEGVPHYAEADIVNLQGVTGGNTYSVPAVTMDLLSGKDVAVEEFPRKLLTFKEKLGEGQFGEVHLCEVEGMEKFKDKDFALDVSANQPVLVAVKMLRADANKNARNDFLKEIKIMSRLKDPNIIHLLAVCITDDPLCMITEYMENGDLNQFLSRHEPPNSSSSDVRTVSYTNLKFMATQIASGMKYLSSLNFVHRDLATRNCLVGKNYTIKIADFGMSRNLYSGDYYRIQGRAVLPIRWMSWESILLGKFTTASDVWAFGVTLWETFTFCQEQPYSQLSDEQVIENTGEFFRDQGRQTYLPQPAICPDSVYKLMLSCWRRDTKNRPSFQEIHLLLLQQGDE

[13] = biological target: Glycogen synthase kinase-3 beta (Homo sapiens, UniProt P49841); assay: Inhibition of GSK3beta (unknown origin)
[14] = biological target: Phosphatidylinositol 4,5-bisphosphate 3-kinase catalytic subunit gamma isoform (Homo sapiens, UniProt P48736); assay: Inhibition of PI3Kgamma (unknown origin)
[15] = tested on: Rattus norvegicus; assay: Inhibition of ghrelin-induced food intake in Sprague-Dawley rat at 30 mg/kg, po administered 1 hr followed by ghrelin addition measured for 4 hrs relative to control; assay type: functional
[16] = tested on: Rattus norvegicus; assay: Reduction of food intake in Sprague-Dawley rat at 30 mg/kg, po administered 1 hr measured for 4 hrs; assay type: ADME, organism-based; details: in vivo

Chain of Phosphatidylinositol 4,5-bisphosphate 3-kinase catalytic subunit gamma isoform (P48736 whole entry, canonical isoform): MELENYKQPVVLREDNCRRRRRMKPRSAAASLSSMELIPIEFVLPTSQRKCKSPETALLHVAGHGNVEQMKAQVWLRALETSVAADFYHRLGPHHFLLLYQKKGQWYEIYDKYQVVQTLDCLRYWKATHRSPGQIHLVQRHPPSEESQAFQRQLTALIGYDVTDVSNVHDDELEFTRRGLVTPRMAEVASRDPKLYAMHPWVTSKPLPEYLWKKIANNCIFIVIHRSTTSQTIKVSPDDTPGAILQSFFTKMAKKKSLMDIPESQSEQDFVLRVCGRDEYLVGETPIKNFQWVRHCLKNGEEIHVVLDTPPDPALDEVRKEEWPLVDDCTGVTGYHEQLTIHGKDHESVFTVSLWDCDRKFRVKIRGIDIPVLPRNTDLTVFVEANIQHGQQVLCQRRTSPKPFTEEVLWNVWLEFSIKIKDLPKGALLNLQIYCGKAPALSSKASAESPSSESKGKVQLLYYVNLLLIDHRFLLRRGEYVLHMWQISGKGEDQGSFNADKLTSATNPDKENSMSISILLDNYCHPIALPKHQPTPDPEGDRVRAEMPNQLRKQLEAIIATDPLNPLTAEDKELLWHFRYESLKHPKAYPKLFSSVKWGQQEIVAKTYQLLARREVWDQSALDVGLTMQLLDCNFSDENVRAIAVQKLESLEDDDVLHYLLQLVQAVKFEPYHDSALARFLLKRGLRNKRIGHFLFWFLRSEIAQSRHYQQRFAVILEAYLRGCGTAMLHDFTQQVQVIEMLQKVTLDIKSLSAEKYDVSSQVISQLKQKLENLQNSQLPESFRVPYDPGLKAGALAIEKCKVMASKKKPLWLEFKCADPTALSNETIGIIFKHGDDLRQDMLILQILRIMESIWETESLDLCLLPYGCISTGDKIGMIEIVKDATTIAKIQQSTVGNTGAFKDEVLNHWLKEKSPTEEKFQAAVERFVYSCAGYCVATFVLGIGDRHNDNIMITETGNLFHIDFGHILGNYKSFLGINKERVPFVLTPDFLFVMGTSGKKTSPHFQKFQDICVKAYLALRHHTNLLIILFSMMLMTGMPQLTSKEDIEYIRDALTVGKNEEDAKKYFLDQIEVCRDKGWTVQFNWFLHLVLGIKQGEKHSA
Chain of Insulin receptor (P06213 28-758 limits assumed): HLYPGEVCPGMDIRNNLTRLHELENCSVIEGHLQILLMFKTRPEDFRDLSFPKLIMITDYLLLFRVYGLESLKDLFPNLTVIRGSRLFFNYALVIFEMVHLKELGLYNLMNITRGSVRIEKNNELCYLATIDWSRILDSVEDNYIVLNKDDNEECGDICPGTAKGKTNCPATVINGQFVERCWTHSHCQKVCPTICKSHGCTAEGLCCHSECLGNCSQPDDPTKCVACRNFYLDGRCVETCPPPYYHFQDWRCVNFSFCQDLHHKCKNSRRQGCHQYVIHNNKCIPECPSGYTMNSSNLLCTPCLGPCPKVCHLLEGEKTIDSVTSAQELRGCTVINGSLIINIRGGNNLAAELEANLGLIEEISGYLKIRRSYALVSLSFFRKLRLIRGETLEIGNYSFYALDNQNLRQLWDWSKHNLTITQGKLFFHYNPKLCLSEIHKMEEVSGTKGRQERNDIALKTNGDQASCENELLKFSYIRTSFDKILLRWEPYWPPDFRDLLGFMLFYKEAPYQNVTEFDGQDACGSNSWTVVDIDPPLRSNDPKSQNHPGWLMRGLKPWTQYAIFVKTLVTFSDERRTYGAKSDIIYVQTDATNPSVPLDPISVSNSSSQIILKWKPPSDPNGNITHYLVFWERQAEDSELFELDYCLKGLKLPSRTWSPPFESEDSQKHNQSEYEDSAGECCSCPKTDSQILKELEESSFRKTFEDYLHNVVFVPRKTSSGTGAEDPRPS
Chain of Insulin receptor (P06213 763-1382 limits assumed): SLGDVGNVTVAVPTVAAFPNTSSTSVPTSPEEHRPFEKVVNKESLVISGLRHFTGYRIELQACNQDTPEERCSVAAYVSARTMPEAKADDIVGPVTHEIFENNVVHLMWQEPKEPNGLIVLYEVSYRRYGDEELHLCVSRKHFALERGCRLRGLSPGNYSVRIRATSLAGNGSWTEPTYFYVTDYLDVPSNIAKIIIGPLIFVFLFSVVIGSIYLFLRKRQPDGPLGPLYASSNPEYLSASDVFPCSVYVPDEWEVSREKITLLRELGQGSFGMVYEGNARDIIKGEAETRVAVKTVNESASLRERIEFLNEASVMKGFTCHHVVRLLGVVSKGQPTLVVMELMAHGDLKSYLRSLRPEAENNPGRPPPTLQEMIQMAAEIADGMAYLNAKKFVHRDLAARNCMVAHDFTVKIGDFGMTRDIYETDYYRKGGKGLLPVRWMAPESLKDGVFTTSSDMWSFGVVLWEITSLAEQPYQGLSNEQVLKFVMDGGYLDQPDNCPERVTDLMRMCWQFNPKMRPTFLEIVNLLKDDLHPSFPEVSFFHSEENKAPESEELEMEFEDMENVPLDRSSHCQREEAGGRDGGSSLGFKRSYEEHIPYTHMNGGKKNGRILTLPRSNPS
Chain of Calcium/calmodulin-dependent protein kinase kinase 2 (Mus musculus, UniProt Q8C078) (Q8C078 whole entry): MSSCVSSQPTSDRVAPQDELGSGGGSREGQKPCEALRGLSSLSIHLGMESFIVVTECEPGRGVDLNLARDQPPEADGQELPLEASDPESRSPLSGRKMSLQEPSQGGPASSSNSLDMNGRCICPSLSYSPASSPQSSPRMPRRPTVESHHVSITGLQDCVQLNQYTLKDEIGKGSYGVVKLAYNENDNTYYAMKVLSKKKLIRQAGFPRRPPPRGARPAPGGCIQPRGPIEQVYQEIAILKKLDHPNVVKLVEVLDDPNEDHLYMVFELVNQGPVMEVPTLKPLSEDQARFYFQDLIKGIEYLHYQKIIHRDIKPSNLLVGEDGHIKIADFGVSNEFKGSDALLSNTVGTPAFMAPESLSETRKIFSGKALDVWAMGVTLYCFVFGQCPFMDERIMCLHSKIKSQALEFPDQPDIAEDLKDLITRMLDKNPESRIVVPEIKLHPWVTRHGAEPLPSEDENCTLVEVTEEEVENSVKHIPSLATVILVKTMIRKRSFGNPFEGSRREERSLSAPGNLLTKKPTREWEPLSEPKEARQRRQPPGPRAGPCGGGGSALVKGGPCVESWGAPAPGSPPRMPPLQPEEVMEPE
Chain of Calcium/calmodulin-dependent protein kinase kinase 2 (Homo sapiens, UniProt Q96RR4) (Q96RR4 whole entry): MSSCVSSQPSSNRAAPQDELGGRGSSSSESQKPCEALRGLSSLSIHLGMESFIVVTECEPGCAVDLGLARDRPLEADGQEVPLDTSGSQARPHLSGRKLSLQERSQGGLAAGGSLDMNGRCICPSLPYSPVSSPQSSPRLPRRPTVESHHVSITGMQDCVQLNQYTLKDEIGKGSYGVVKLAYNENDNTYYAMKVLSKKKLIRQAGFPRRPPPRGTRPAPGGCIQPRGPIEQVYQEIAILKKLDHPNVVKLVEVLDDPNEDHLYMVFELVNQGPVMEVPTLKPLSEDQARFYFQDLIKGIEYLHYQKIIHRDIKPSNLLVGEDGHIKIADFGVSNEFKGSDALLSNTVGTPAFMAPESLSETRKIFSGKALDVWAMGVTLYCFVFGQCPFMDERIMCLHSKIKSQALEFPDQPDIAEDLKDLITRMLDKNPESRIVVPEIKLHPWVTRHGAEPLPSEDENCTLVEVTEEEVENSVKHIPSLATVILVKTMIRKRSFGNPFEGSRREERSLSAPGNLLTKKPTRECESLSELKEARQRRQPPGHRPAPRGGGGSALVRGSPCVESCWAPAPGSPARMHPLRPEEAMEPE
Chain of Mitogen-activated protein kinase 8 (P45983 whole entry): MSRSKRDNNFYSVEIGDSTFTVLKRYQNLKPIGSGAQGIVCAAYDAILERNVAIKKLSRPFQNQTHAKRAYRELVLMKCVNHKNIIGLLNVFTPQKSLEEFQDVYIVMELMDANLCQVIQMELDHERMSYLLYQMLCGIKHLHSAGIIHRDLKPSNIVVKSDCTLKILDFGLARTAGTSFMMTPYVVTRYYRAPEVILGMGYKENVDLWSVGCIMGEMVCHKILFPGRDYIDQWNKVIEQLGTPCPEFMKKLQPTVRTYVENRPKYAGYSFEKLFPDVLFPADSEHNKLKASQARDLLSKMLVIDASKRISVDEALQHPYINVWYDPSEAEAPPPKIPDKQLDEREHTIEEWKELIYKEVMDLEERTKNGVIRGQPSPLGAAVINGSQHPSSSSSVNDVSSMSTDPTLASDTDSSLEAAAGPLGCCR
Chain of Glycogen synthase kinase-3 beta (P49841 whole entry, canonical isoform): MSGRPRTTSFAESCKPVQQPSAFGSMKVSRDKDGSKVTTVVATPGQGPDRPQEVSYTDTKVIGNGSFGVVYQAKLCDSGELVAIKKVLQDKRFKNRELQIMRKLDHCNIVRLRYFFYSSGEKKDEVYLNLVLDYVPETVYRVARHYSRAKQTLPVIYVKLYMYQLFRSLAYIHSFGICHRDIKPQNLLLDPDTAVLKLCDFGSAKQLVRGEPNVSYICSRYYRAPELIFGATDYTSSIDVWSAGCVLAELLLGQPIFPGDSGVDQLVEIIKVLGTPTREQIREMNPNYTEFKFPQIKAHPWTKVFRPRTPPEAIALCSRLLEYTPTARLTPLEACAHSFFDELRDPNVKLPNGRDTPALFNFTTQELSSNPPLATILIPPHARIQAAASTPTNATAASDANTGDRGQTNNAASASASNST

Structure (SMILES)	IC50 ([1]; read-out: pIC50 (converted))	solubility at 1 h [2]	IC50 [3]	Kp [4]	Cmax [5]	IC50 [6]	IC50 [7]	IC50 [8]	Kp [9]	Cmax [10]	IC50 ([1]; read-out: IC50)	IC50 [11]	IC50 [12]	IC50 [13]	IC50 [14]	inhibition in vivo at 30 mg/kg [15]	Activity [16]
COc1ccc(-c2ccccc2)cc1Nc1nccc(-c2ccc(C(N)=O)cc2)n1	–	7 µM (≈ 2.78 µg/mL)	> 10 µM	–	–	–	> 10 µM	0.0126 to 0.251 µM	–	–	–	–	–	> 25.1 µM	7.94 µM	–	–
O=C(O)c1ccc(-c2ccnc(Nc3cccc(-c4ccccc4)c3)n2)cc1	–	14 µM (≈ 5.14 µg/mL)	7.94 µM	–	–	–	0.398 µM	0.00794 to 0.1 µM	–	–	–	–	–	0.398 µM	0.0126 µM	–	–
COc1ccccc1Nc1ncc(F)c(-c2ccc(C(N)=O)c(C(C)C)c2)n1	–	11 µM (≈ 4.18 µg/mL)	3.16 µM	–	–	–	3.16 µM	0.0398 to 0.316 µM	–	–	–	–	–	7.94 µM	> 10 µM	–	–
NC(=O)c1ccc(-c2ccnc(Nc3cccc(-c4ccccc4)c3)n2)cc1	–	3 µM (≈ 1.1 µg/mL)	0.631 µM	–	–	–	1 µM	0.00794 to 0.0251 µM	–	–	–	–	–	0.0316 µM	0.1 µM	–	–
NC(=O)c1ccc(-c2ccnc(Nc3cc(-c4ccccc4)ccc3F)n2)cc1	–	3 µM (≈ 1.15 µg/mL)	7.94 µM	–	–	–	> 10 µM	0.02 µM	–	–	–	–	–	2.51 µM	> 10 µM	–	–

The next lines start with results.

IC50 ([1]; read-out: pIC50 (converted))	solubility at 1 h [2]	IC50 [3]	Kp [4]	Cmax [5]	IC50 [6]	IC50 [7]	IC50 [8]	Kp [9]	Cmax [10]	IC50 ([1]; read-out: IC50)	IC50 [11]	IC50 [12]	IC50 [13]	IC50 [14]	Structure (SMILES)	inhibition in vivo at 30 mg/kg [15]	Activity [16]
0.794 µM	7 µM (≈ 2.88 µg/mL)	0.1 µM	3.2	0.035 µg/mL	2.51 µM	2 µM	0.002 µM	–	–	–	–	–	–	–	COc1ccccc1-c1cc2c(-c3ccc(C(N)=O)c(C4CCCC4)c3)ccnc2[nH]1	–	–
0.398 µM	4 µM (≈ 1.99 µg/mL)	0.0631 µM	–	–	2.51 µM	2 µM	0.000794 to 0.00794 µM	0.6	0.374 µg/mL	–	–	–	–	–	Cc1cc(OCCN2CCOCC2)ccc1-c1cc2c(-c3ccc(C(N)=O)c(C(C)C)c3)ccnc2[nH]1	–	–
> 10 µM	9 µM (≈ 3.95 µg/mL)	7.94 µM	–	–	> 31.6 µM	20 µM	0.1 to 0.251 µM	–	–	> 10 µM	> 10 µM	> 10 µM	–	–	Cc1cc(OCCN2CCOCC2)ccc1-c1cc2c(-c3ccc(C#N)cc3)ccnc2[nH]1	–	–
> 10 µM	2 µM (≈ 0.817 µg/mL)	2.51 µM	–	–	> 25.1 µM	> 10 µM	0.0794 to 0.398 µM	–	–	> 10 µM	> 10 µM	> 10 µM	–	–	Cc1ccc(CN2CCOCC2)cc1-c1cc2c(-c3ccc(C#N)cc3)ccnc2[nH]1	–	–
> 10 µM	1 µM (≈ 0.451 µg/mL)	0.398 µM	–	–	2.51 µM	7.94 µM	0.0126 µM	0.6	0.127 µg/mL	> 10 µM	> 10 µM	> 10 µM	–	–	Cc1ccc(CN2CCOCC2)cc1-c1cc2c(-c3ccc(C#N)c(C(C)C)c3)ccnc2[nH]1	–	–
–	> 444 µM	> 10 µM	–	–	–	5.01 µM	0.2 to 1.58 µM	–	–	–	–	–	> 25.1 µM	3.98 µM	COc1ccccc1Nc1nccc(-c2ccc(C(=O)O)cc2)n1	–	–
> 10 µM	< 1 µM	0.501 µM	–	–	> 25.1 µM	> 10 µM	0.00631 µM	0.9	0.964 µg/mL	> 10 µM	> 10 µM	> 10 µM	–	–	Cc1cc(OCCN2CCOCC2)ccc1-c1cc2c(-c3ccc(C#N)c(C(C)C)c3)ccnc2[nH]1	40%	Non-Toxic
